Results reported in ChEMBL document CHEMBL4017487, “Design and Synthesis of γ- and δ-Lactam M1 Positive Allosteric Modulators (PAMs): Convulsion and Cholinergic Toxicity of an M1-Selective PAM with Weak Agonist Activity” (J Med Chem, 2017).
Values after ≈ are worked out from the molar mass of the structure shown. Active and inactive are the calls of the source. The calls are words filed in the database; no cut-off is given here.

What was measured:
[1] = target: T1, Muscarinic acetylcholine receptor M1 (Homo sapiens, UniProt P11229); experiment: Positive allosteric modulation of human muscarinic acetylcholine receptor M1 expressed in CHO cells assessed as increase in acetylcholine-induced calcium mobilization by measuring functional co-operativity with acetylcholine preincubated for 10 mins followed by acetylcholine addition by Fluo-8-AM dye based FLIPR assay; format: ADME, cell-based
T1 sequence (P11229 whole entry): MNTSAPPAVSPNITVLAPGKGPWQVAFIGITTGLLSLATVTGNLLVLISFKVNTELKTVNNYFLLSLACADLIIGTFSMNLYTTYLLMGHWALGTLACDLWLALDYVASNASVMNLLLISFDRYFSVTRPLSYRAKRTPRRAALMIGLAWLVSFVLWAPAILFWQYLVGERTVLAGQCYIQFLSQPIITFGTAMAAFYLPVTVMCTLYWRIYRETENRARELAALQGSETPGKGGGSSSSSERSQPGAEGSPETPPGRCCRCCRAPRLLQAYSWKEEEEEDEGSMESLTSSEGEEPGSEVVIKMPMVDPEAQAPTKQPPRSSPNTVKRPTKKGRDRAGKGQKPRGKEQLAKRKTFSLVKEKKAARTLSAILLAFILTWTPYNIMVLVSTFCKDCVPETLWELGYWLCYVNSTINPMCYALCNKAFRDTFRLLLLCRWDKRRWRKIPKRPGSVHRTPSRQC
In short: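 In FLIPR calcium-mobilization data, ACh concentration–response curves with and without test compound were fitted with the Black/Leff operational model. α gives the change in receptor affinity for ACh, and β gives the change in efficacy, the functional cooperativity.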

[2] = Selectivity ratio of EC50 for human muscarinic acetylcholine receptor M4 expressed in CHO cells to EC50 for human muscarinic acetylcholine receptor M1 expressed in CHO cells; format: ADME, cell-based
Brain [3] = experiment: Unbound brain concentration in scopolamine-induced memory impairment Wistar rat model at 3.2 mg/kg, sc measured after 1.25 hrs by LC-MS/MS analysis; format: ADME, organism-based; details: in vivo
Canis familiaris [4] = experiment: Unbound Cmax in dog plasma at 15 mg/kg, po administered as single dose using spray dried dispersion formulation; format: ADME, organism-based, Canis lupus familiaris; details: in vivo
Canis familiaris [5] = experiment: Unbound Cmax in dog plasma at 5 mg/kg, po administered as single dose using hydroxypropyl cellulose/docusate sodium formulation; format: ADME, organism-based, Canis lupus familiaris; details: in vivo
In short: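 Dogs given a single oral 5 mg/kg dose as a nanosuspension (hydroxypropyl cellulose SL, 0.05% docusate sodium in purified water), 1/sex. Unbound plasma Cmax and AUC determined, with clinical signs monitored at approximate hours postdose.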

[6] = target: T1, Muscarinic acetylcholine receptor M1; experiment: Agonist activity at human muscarinic acetylcholine receptor M1 expressed in CHO cells assessed as increase in calcium mobilization incubated for 10 mins by Fluo-8-AM dye based FLIPR assay; format: cell-based
In short: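 M1 FLIPR calcium mobilization run in agonist mode (compound added without the EC20 ACh used in PAM mode). Top concentration 10 μM. EC50 values are geometric means of at least three experiments.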

[7] = Unbound plasma concentration in iv or po dosed mouse; format: ADME, organism-based
[8] = Positive allosteric modulation of muscarinic acetylcholine receptor M1 in Hartley guinea pig ileum longitudinal muscle myenteric plexus assessed as increase in acetylcholine-induced tissue contraction after 10 mins in presence of donepezil; details: Cavia porcellus
[9] = target: T1, Muscarinic acetylcholine receptor M1; experiment: Activity at human muscarinic acetylcholine receptor M1 expressed in CHO cells by beta-arrestin recruitment assay; format: cell-based
[10] = target: T1, Muscarinic acetylcholine receptor M1; experiment: Positive allosteric modulation of human muscarinic acetylcholine receptor M1 expressed in CHO cells assessed as increase in acetylcholine-induced calcium mobilization preincubated for 10 mins followed by acetylcholine addition by Fluo-8-AM dye based FLIPR assay; format: ADME, cell-based
In short: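 M1 potentiation (PAM) format: calcium mobilization read on a FLIPR plate reader with an EC20 concentration of ACh present. EC50 is the geometric mean of at least three experiments.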

[11] = Ratio of unbound Cmax in dog brain assessed as convulsions at 15 mg/kg, po administered as single dose to unbound brain concentration for agonist activity at muscarinic acetylcholine receptor M1 in C57BL/6 mouse assessed as required to show 2 fold increase in IP1 accumulation in striatum at 1 to 10 mg/kg, sc; format: organism-based
[12] = target: T1, Muscarinic acetylcholine receptor M1; experiment: Activity at human muscarinic acetylcholine receptor M1 expressed in CHO cells assessed as increase in calcium mobilization incubated for 10 mins by Fluo-8-AM dye based FLIPR assay; format: cell-based
Brain [13] = experiment: Unbound brain concentration in scopolamine-induced memory impairment Wistar rat model at 0.32 mg/kg, sc measured after 1.25 hrs by LC-MS/MS analysis; format: ADME, organism-based; details: in vivo
Canis familiaris [14] = experiment: Cholinergic toxicity in dog assessed as watery stool at 5 mg/kg, po administered as single dose using shydroxypropyl cellulose/docusate sodium formulation after 0.5 to 1.3 hrs; format: organism-based, Canis lupus familiaris; details: in vivo
In short: (§1)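 Single-dose oral dose-escalation study, 1 dog/sex/dose. The 5 mg/kg dose was given as a nanosuspension in hydroxypropyl cellulose SL with 0.05% docusate sodium in purified water. Cholinergic clinical signs were recorded at approximate hours postdose, alongside unbound plasma Cmax.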

[15] = Thermodynamic solubility of the compound in FeSSIF at pH 6.3; details: read-out: Therm_solubility
Cavia porcellus = organism: Cavia porcellus; experiment: (§2) Agonist activity at muscarinic acetylcholine receptor M1 in Hartley guinea pig ileum longitudinal muscle myenteric plexus assessed as tissue contraction after 10 mins
[16] = as §2; details: Cavia porcellus
Canis familiaris [17] = experiment: Toxicity in dog assessed as vocalization at 15 mg/kg, po administered as single dose using spray dried dispersion formulation after 1 hr; format: organism-based, Canis lupus familiaris; details: in vivo
Rattus norvegicus [18] = experiment: Reversal of scopolamine-induced memory impairment in Wistar rat assessed as […] in hidden platform during 5 days training period at 0.32 to 3.2 mg/kg, sc administered 15 mins prior to test for 5 consecutive days followed by scopolamine challenge 30 mins prior to test by Morris water maze test; format: functional, organism-based
Plasma = experiment: Unbound plasma concentration in amphetamine-induced hyperlocomotion C57BL/6 mouse at 3.2 mg/kg, sc measured after 1 hr by LC-MS/MS analysis; format: ADME, organism-based; details: in vivo
In short: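 Satellite group of C57BL/6 mice from the amphetamine-stimulated locomotor study, N = 2/dose at 0.32, 1 and 3.2 mg/kg. Dosed sc as a solution in 10/90 Cremophor/water. Unbound plasma and brain concentrations measured at T = 1 h.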

Rattus norvegicus [19] = experiment: Unbound Cmax in rat plasma at 15 mg/kg, po administered as single dose; format: ADME, organism-based; details: in vivo
Canis familiaris [20] = experiment: Toxicity in dog assessed as death at 5 mg/kg, po administered as single dose using spray dried dispersion formulation after 1 day; format: organism-based, Canis lupus familiaris; details: in vivo, 24 h
In short: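 Single oral dose in dogs, 1/sex/dose. Spray-dried dispersion formulation: 23% drug loading with 0.5% methylcellulose and 100 mM citrate buffer. Clinical signs were recorded by hours postdose, with animals checked the next morning. Necropsy was performed.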

Canis familiaris [21] = experiment: Cholinergic toxicity in dog assessed as emesis at 5 mg/kg, po administered as single dose using shydroxypropyl cellulose/docusate sodium formulation after 0.5 to 1.3 hrs; format: organism-based, Canis lupus familiaris; details: in vivo; in short: as §1
[22] = target: T1, Muscarinic acetylcholine receptor M1; experiment: Agonist activity at human muscarinic acetylcholine receptor M1 expressed in CHO cells assessed as increase in calcium mobilization at 30 uM incubated for 10 mins by Fluo-8-AM dye based FLIPR assay relative to acetylcholine; format: cell-based
Canis familiaris [23] = experiment: Toxicity in dog assessed as convulsion at 15 mg/kg, po administered as single dose using spray dried dispersion formulation after 1.2 hrs; format: organism-based, Canis lupus familiaris; details: in vivo
In short: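 Dog single oral dose escalation: 1/sex at 5 mg/kg for each formulation; 1 female at 15 mg/kg. Spray-dried dispersion: 23% drug loading with 0.5% methylcellulose and 100 mM citrate buffer. Clinical signs timed in approximate hours postdose; unbound plasma Cmax.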

Cc1cc2c(cc1Cc1ccc(-c3cocn3)cc1)C(=O)N([C@H]1CCOC[C@@H]1O)C2
log(activity) [1]: 2.3
Ratio EC50 [2]: > 200
Drug uptake(free) (Brain [3]): 40 nM
fCmax (Canis familiaris [4]): 1067 nM
fCmax (Canis familiaris [5]): 303 nM
EC50 [6]: ≥ 5000 nM
fraction unbound [7]: 0.013
EC50 [8]: 46 nM
Kb [9]: 8000 nM
EC50 [10]: 47 nM
selectivity ratio [11]: 15
Kb [12]: 3000 nM
Drug uptake(free) (Brain [13]): 3.4 nM
Activity (Canis familiaris [14]): Toxic
solubility thermodynamic [15]: 39.7 µg/mL (≈ 98.2 µM)
Activity (Cavia porcellus): Dose-dependent effect
EC50 [16]: 92 nM
Activity (Canis familiaris [17]): Toxic
Activity (Rattus norvegicus [18]): Active
Cp(f) (Plasma): 130 nM
fCmax (Rattus norvegicus [19]): 1507 nM
Activity (Canis familiaris [20]): Toxic
Activity (Canis familiaris [21]): Toxic
Activity [22]: 23%
Activity (Canis familiaris [23]): Toxic
